The source of these data is ChEMBL document CHEMBL1152431, “p-Guanidinoethyl calixarene and parent phenol derivatives exhibiting antibacterial activities. Synthesis and biological evaluation” (Bioorg Med Chem, 2009).

The source made the active and inactive calls. The calls are words filed in the database; no cut-off is given here. Bounds are passed on as bounds.

Assay [1] deals with Escherichia coli. In words: Antibacterial activity against Escherichia coli ATCC 25922 upto 256 ug/mL after 18 to 24 hrs by broth microdilution method. The assay is classed as functional, organism-based. In short, it runs like this:
(§1)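 CLSI broth microdilution in Mueller-Hinton broth, with a final inoculum of 1 × 10^5 CFU/mL in U-bottom microplates. Isolate purity was checked at each test by colony morphology and Gram stain. Drug dilutions were added and plates incubated 18–24 h at 35 °C. Growth was read as absorbance at 540 nm to give the MIC.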
On the technique in general: Dilution methods test growth across graded concentrations, often in twofold steps.

Assay [2] deals with Pseudomonas aeruginosa. The experiment in a line: Antibacterial activity against Pseudomonas aeruginosa ATCC 27853 upto 256 ug/mL after 18 to 24 hrs by broth microdilution method. The assay is classed as functional, organism-based. In short, it runs like this: as §1
The subject of assay [3] is Staphylococcus aureus. In words: Antibacterial activity against Staphylococcus aureus ATCC 25923 upto 256 ug/mL after 18 to 24 hrs by broth microdilution method. Format: functional, organism-based. In short, it runs like this:
as §1

Assay [4] has as its system Staphylococcus aureus. The experiment in a line: Antibacterial activity against Staphylococcus aureus ATCC 29213 upto 256 ug/mL after 18 to 24 hrs by broth microdilution method. Format: functional, organism-based. In short, it runs like this: as §1
For assay [5], the system named is Enterococcus faecalis. The experiment in a line: Antibacterial activity against Enterococcus faecalis ATCC 29212 upto 256 ug/mL after 18 to 24 hrs by broth microdilution method. Format: functional, organism-based. In short, it runs like this: as §1
Assay [6] in a line: Selectivity index, ratio of IC50 for human MRC5 cells after 24 hrs to MIC for Staphylococcus aureus ATCC 29213. The assay is classed as functional. In short, it runs like this: (§2)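 SI computed as the MRC-5 IC50 after 24 h of drug exposure divided by the broth microdilution MIC for the named reference strain.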
Assay [7] relates to Escherichia coli. The experiment in a line: Antibacterial activity against Escherichia coli ATCC 25922 after 18 to 24 hrs by broth microdilution method. Format: functional. In short, it runs like this: as §1
For assay [8], the system named is Pseudomonas aeruginosa. In words: Antibacterial activity against Pseudomonas aeruginosa ATCC 27853 after 18 to 24 hrs by broth microdilution method. The assay is classed as functional. The method, boiled down:
as §1

Assay [9] relates to Staphylococcus aureus. In words: Antibacterial activity against Staphylococcus aureus ATCC 25923 after 18 to 24 hrs by broth microdilution method. The assay is classed as functional. The method, boiled down: as §1
Assay [10] concerns Staphylococcus aureus. The experiment in a line: Antibacterial activity against Staphylococcus aureus ATCC 29213 after 18 to 24 hrs by broth microdilution method. Format: functional. The method, boiled down: as §1
Assay [11] concerns Enterococcus faecalis. The experiment in a line: Antibacterial activity against Enterococcus faecalis ATCC 29212 after 18 to 24 hrs by broth microdilution method. Format: functional. The method, boiled down:
as §1

Assay [12] concerns MRC5. The experiment in a line: Cytotoxicity against human MRC5 cells after 24 hrs. The assay is classed as cell-based. The note with it: MRC5, 24 h. The method, boiled down:
(§3)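 MRC-5 human embryonic lung fibroblasts were grown in MEM with 10% heat-inactivated FBS and no antibiotics at 37 °C, 5% CO2, and seeded at 10^4 cells/well. After 48 h, drugs were applied at 256 to 1 µg/mL for 24, 48 or 168 h. Viability was read by MTT, or by LDH release for some compounds, as percent of untreated control. IC50 was given as a range; 8 wells per dose, 3 independent experiments.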

Assay [13] deals with MRC5. The experiment in a line: Cytotoxicity against human MRC5 cells after 48 hrs. Format: cell-based. As to conditions: MRC5, 48 h. The method, boiled down:
as §3

Assay [14] concerns MRC5. The experiment in a line: Cytotoxicity against human MRC5 cells after 168 hrs. Format: cell-based. The note with it: MRC5, 168 h. In short, it runs like this: as §3
Assay [15] in a line: Selectivity index, ratio of IC50 for human MRC5 cells after 24 hrs to MIC for Escherichia coli ATCC 25922. The assay is classed as functional. The method, boiled down: as §2
Assay [16] can be described thus: Selectivity index, ratio of IC50 for human MRC5 cells after 24 hrs to MIC for Staphylococcus aureus ATCC 25923. The assay is classed as functional. The method, boiled down:
as §2

The nature of assay [17]: Selectivity index, ratio of IC50 for human MRC5 cells after 24 hrs to MIC for Enterococcus faecalis ATCC 29212. The assay is classed as functional. In short, it runs like this: as §2
Assay [18] is described as follows: Selectivity index, ratio of IC50 for human MRC5 cells after 24 hrs to MIC for Pseudomonas aeruginosa ATCC 27853. The assay is classed as functional. The method, boiled down:
as §2

For the compound `O=C([O-])C(F)(F)F.[Na+]`, the outcome in assay [1], in assay [2], in assay [3], in assay [4] and in assay [5] was inactive.
What is called MIC is the lowest concentration found to suppress growth. In general, IC50 refers to the midpoint of a concentration-inhibition curve. `N=C(N)NCCc1ccc(O)cc1.O=C(O)C(F)(F)F`: the “Selectivity Index” value in [6], in assay [15] and in assay [16] was more than 0.5 throughout. Besides, the minimum inhibitory concentration (MIC) is 512 µg/mL in assay [7]; more than 512 µg/mL in assay [8]; 512 µg/mL in [9]; 512 µg/mL in assay [10]; more than 512 µg/mL in assay [11]. Besides, the values for the IC50 in assay [12], in assay [13] and in assay [14] were more than 256 µg/mL, more than 256 µg/mL and 32 µg/mL, respectively.
As for `Cc1csc(-c2nc(COc3c4cc(CCNC(=N)N)cc3Cc3cc(CCNC(=N)N)cc(c3O)Cc3cc(CCNC(=N)N)cc(c3OCc3csc(-c5nc(C)cs5)n3)Cc3cc(CCNC(=N)N)cc(c3O)C4)cs2)n1.O=C(O)C(F)(F)F`, the “Selectivity Index” value stood at 1 in assay [6]; 2 in [17]; 1 in [15]; 1 in assay [18]; 2 in assay [16]. The minimum inhibitory concentration (MIC) is 16 µg/mL in assay [7]; 16 µg/mL in assay [8]; 8 µg/mL in assay [9]; 16 µg/mL in assay [10]; 8 µg/mL in [11]. In addition, the concentration for half-maximal inhibition (IC50) in assay [12], in assay [13] and in [14] was 16 µg/mL in each case.
As to `N=C(N)NCCc1cc2c(O)c(c1)Cc1cc(CCNC(=N)N)cc(c1O)Cc1cc(CCNC(=N)N)cc(c1O)Cc1cc(CCNC(=N)N)cc(c1O)C2.O=C(O)C(F)(F)F`, the “Selectivity Index” value in assay [6] is given as more than 32; in [17], more than 8; in assay [15] it was more than 64; in assay [18], more than 8; in assay [16] it was more than 32. Besides, the minimal inhibitory concentration (MIC) stood at 4 µg/mL in assay [7]; 32 µg/mL in [8]; 8 µg/mL in [9]; 8 µg/mL in assay [10]; 32 µg/mL in assay [11]. Moreover, the values for the half-inhibitory concentration (IC50) in assay [12], in assay [13] and in assay [14] were more than 256 µg/mL, more than 256 µg/mL and 128 µg/mL, respectively.
Consider `Cc1cccc(-c2cccc(COc3c4cc(CCNC(=N)N)cc3Cc3cc(CCNC(=N)N)cc(c3O)Cc3cc(CCNC(=N)N)cc(c3OCc3cccc(-c5cccc(C)n5)n3)Cc3cc(CCNC(=N)N)cc(c3O)C4)n2)n1.O=C(O)C(F)(F)F`, for which the “Selectivity Index” value in [6], in assay [17], in [15], in [18] and in assay [16] was 1 in each case. In addition, the MIC in [7], in [8], in assay [9], in [10] and in assay [11] was 16 µg/mL each time. Besides, the 50% inhibitory concentration (IC50) in assay [12], in assay [13] and in assay [14] was 16 µg/mL throughout.
Turning to `Cc1ccc(-c2ccc(COc3ccc(CCNC(=N)N)cc3)cn2)nc1.O=C(O)C(F)(F)F`, the “Selectivity Index” value in assay [6] was more than 32; in assay [17], more than 2; in assay [15], more than 16; in assay [18], more than 1; in assay [16], more than 16. Besides, the minimum inhibitory concentration (MIC) amounted to 8 µg/mL in assay [7]; 128 µg/mL in [8]; 8 µg/mL in assay [9]; 4 µg/mL in assay [10]; 64 µg/mL in assay [11]. In addition, the IC50 in assay [12] and in assay [13] was more than 128 µg/mL each time.
Regarding `Cc1csc(-c2nc(COc3ccc(CCNC(=N)N)cc3)cs2)n1.O=C(O)C(F)(F)F`, the “Selectivity Index” value was found to be 8 in assay [6]; 1 in [17]; 1 in assay [15]; 0.5 in assay [18]; 4 in assay [16]. Also, the minimal inhibitory concentration (MIC) in assay [7] is 64 µg/mL; in [8], 128 µg/mL; in [9] it was 16 µg/mL; in [10], 8 µg/mL; in [11] it was 64 µg/mL. In addition, the results for the half-maximal inhibitory concentration (IC50) in assay [12], in assay [13] and in assay [14] were 64 µg/mL, 32 µg/mL and 8 µg/mL, respectively.
For the compound `Cc1ccc(-c2ccc(COc3c4cc(CCNC(=N)N)cc3Cc3cc(CCNC(=N)N)cc(c3O)Cc3cc(CCNC(=N)N)cc(c3OCc3ccc(-c5ccc(C)cn5)nc3)Cc3cc(CCNC(=N)N)cc(c3O)C4)cn2)nc1.O=C(O)C(F)(F)F`, the “Selectivity Index” value in [6] is recorded as more than 16; in assay [17] it was more than 16; in assay [15], more than 4; in assay [18], more than 4; in assay [16], more than 16. The minimum inhibitory concentration (MIC) in [7] amounted to 32 µg/mL; in assay [8], 32 µg/mL; in assay [9] it was 8 µg/mL; in [10] it was 8 µg/mL; in assay [11], 8 µg/mL. In addition, the IC50 in [12] and in [13] was more than 128 µg/mL in each case.
On to `N=C(N)c1ccc(OCCCCCCOc2ccc(C(=N)N)cc2)cc1.O=C(O)C(F)(F)F`, for which the “Selectivity Index” value is reported as 32 in [6]; 16 in [17]; 4 in assay [15]; 1 in assay [18]; 8 in assay [16]. The minimal inhibitory concentration (MIC) in assay [7] was 8 µg/mL; in assay [8], 32 µg/mL; in assay [9], 4 µg/mL; in assay [10], less than 1 µg/mL; in assay [11], 2 µg/mL. Further, the IC50 in assay [12] was determined as 32 µg/mL; in [13], 16 µg/mL; in [14] it was 4 µg/mL.
With `N=C(N)NCCCCCCCCCCNC(=N)N.O=C(O)C(F)(F)F` [SYNTHALIN A], the “Selectivity Index” value was found to be 8 in assay [6]; 0.5 in [17]; 2 in assay [15]; 1 in assay [18]; 2 in assay [16]. Further, the minimum inhibitory concentration (MIC) is 64 µg/mL in [7]; 128 µg/mL in [8]; 64 µg/mL in assay [9]; 16 µg/mL in assay [10]; 256 µg/mL in [11]. In addition, the half-inhibitory concentration (IC50) was 128 µg/mL in assay [12], 8 µg/mL in assay [13] and less than 1 µg/mL in assay [14].
In the case of `Cc1cccc(-c2cccc(COc3ccc(CCNC(=N)N)cc3)n2)n1.O=C(O)C(F)(F)F`, the “Selectivity Index” value turned out to be 4 in assay [6]; 0.5 in assay [17]; 0.25 in assay [15]; 0.25 in assay [18]; 2 in assay [16]. The minimal inhibitory concentration (MIC) in assay [7] stood at 128 µg/mL; in assay [8], 128 µg/mL; in assay [9], 16 µg/mL; in assay [10] it was 8 µg/mL; in assay [11], 64 µg/mL. Besides, the IC50 in assay [12] is 32 µg/mL; in [13], 16 µg/mL; in assay [14] it was 2 µg/mL.
